Laboratory results published in ChEMBL document CHEMBL4368914, “Tricyclic Indazoles-A Novel Class of Selective Estrogen Receptor Degrader Antagonists” (J Med Chem, 2019).
Converted amounts (≈) assume the structure as drawn.

Key:
[1] = Fraction unbound in dog plasma by equilibrium dialysis; assay type: ADME, cell-free, Canis lupus familiaris
[2] = Solubility of the compound in phosphate buffer at pH 7.4 after 24 hrs; assay type: physicochemical
Outline: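 Solubility in aqueous phosphate buffer at pH 7.4 after 24 h at 25 °C.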

[3] = Oral bioavailability in rat at 1 mg/kg; assay type: ADME, organism-based; settings: in vivo
Outline: (§1)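 Single IV dose of 0.5 mg/kg and oral dose of 1 mg/kg in rat and dog. Both routes were formulated in 5% DMSO:95% hydroxypropyl β-cyclodextrin (30% w/v), at 1 mL/kg IV and 4 mL/kg PO.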

[4] = Apparent permeability in human Caco2 cells at 10 uM; assay type: ADME, cell-based; settings: Caco-2
Outline: (§2)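 Compound at 10 μM incubated on cultured Caco-2 or MDCK cells. Permeability was measured apical-to-basolateral and basolateral-to-apical, and efflux ratio was taken as (B to A)/(A to B).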

Cytochrome P450 2C19 = Cytochrome P450 2C19 (Homo sapiens, UniProt P33261); assay: Inhibition of CYP2C19 in human liver microsomes; assay type: ADME
Chain of Cytochrome P450 2C19 (P33261 whole entry, canonical isoform): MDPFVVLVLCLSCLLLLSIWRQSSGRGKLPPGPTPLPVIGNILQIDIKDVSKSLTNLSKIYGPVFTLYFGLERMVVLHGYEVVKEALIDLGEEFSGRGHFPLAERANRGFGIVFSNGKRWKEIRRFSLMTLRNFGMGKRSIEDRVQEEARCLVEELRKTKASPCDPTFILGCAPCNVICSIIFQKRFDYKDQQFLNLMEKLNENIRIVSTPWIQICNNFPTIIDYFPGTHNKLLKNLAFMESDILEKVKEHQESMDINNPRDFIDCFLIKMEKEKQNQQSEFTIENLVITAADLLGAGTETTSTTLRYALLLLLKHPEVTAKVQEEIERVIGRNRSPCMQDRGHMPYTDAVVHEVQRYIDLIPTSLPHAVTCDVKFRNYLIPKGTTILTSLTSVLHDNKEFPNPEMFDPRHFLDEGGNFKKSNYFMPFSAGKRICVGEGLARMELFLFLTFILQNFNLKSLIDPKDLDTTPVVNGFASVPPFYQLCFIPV
Outline: (§3)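 High-throughput human liver microsome assay across a panel of five CYP isoforms, giving IC50.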

[5] = Intrinsic clearance in rat hepatocytes assessed per million cells; assay type: ADME, cell-based, Hepatocyte; settings: read-out: CLH
Outline: (§4)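 Rate of metabolism (µl/min/10⁶ cells) measured from DMSO stock in isolated hepatocytes diluted to 1x10⁶ cells/mL.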

[6] = Clearance in rat at 0.5 mg/kg, iv or 1 mg/kg, po; assay type: ADME, organism-based; settings: in vivo; outline: as §1
[7] = Efflux ratio of apparent permeability in human Caco2 cells at 10 uM; assay type: ADME, cell-based; settings: Caco-2; outline: as §2
[8] = Stability in pH 10 deuterated buffer assessed as compound remaining after 8 days by 1H NMR spectroscopy; assay type: physicochemical; settings: pH 10, 192 h
Outline: (§5)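 Compound diluted from a 25 mM DMSO-d6 stock to a final 1 mM in each deuterated buffer. Followed by ¹H NMR (500 MHz, water suppression, 64 scans) and LC-MS at 0, 24, 72 and 192 h (8 days).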

[9] = Clearance in dog at 0.5 mg/kg, iv or 1 mg/kg, po; assay type: ADME, organism-based, Canis lupus familiaris; settings: in vivo; outline: as §1
[10] = Intrinsic clearance in human hepatocytes assessed per million cells; assay type: ADME, cell-based, Hepatocyte; settings: read-out: CLH; outline: as §4
[11] = Oral bioavailability in dog at 1 mg/kg; assay type: ADME, organism-based, Canis lupus familiaris; settings: in vivo; outline: as §1
[12] = Glutathione reactivity in human liver microsomes assessed as GSH trapping ratio of compound to clozapine; assay type: ADME, Microsome
Outline: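 Glutathione trapping in human liver microsomes, expressed as a ratio to clozapine.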

Cytochrome P450 1A2 = target: T1, Cytochrome P450 1A2 (Homo sapiens, UniProt P05177); assay: Inhibition of CYP1A2 in human liver microsomes; assay type: ADME; outline: as §3
T1 sequence (P05177 whole entry): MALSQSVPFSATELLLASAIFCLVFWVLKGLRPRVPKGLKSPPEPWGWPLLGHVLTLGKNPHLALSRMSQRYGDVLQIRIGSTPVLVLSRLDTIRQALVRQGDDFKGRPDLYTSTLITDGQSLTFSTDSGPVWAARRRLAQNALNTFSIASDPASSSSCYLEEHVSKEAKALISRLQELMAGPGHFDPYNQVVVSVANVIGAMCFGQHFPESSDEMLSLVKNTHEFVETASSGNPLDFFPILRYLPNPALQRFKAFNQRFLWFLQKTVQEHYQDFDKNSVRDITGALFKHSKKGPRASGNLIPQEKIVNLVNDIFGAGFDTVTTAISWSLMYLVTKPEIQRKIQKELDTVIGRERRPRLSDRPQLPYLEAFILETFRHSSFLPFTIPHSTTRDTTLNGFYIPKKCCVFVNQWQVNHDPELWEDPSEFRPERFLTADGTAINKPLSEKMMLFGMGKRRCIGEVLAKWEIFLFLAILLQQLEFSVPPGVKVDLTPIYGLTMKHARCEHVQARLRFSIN

[13] = Intrinsic clearance in dog hepatocytes assessed per million cells; assay type: ADME, cell-based, Canis lupus familiaris, Hepatocyte; settings: read-out: CLH; outline: as §4
[14] = Efflux ratio of apparent permeability in MDCK cells at 10 uM; assay type: ADME, cell-based, Canis lupus familiaris; settings: dog; outline: as §2
Estrogen receptor [15] = target: T2, Estrogen receptor (Homo sapiens, UniProt P03372); assay: Binding affinity to recombinant human GST-tagged ERalpha LBD expressed in baculovirus-infected insect cells by lantha screen assay
T2 sequence (P03372 whole entry): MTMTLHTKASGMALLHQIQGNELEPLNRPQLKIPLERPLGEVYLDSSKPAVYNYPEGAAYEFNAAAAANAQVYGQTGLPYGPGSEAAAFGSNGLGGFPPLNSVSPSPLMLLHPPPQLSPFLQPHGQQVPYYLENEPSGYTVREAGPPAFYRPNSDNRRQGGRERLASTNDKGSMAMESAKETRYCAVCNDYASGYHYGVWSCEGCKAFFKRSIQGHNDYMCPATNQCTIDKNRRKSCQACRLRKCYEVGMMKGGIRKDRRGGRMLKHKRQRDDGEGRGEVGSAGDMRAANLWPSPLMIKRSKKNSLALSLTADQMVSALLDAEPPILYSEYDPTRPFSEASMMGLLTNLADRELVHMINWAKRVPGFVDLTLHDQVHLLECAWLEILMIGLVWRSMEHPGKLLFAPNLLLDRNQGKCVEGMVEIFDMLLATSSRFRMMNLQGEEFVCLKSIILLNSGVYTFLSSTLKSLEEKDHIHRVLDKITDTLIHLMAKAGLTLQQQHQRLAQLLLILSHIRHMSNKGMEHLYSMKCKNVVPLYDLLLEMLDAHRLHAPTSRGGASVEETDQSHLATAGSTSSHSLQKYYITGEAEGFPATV

[16] = Half life in rat at 0.5 mg/kg, iv or 1 mg/kg, po; assay type: ADME, organism-based; settings: in vivo; outline: as §1
[17] = Lipophilicity, log D of the compound at pH 7.4 by shake flask method; assay type: physicochemical; settings: buffer
Outline: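 Shake-flask measurement of logD at pH 7.4.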

Estrogen receptor [18] = target: T2, Estrogen receptor; assay: Induction of ERalpha degradation in human MCF7 cells after 18 to 24 hrs by in multiplexed cell assay; assay type: cell-based
Outline: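 MCF-7 cells were kept at 37 °C, 5% CO₂ in phenol red-free RPMI1640 with 5% charcoal-stripped FCS and 2 mmol/L glutamine. Compounds came from 10 mmol/L DMSO stocks.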

[19] = Half life in dog at 0.5 mg/kg, iv or 1 mg/kg, po; assay type: ADME, organism-based, Canis lupus familiaris; settings: in vivo; outline: as §1
[20] = Apparent permeability in MDCK cells at 10 uM; assay type: ADME, cell-based, Canis lupus familiaris; settings: dog; outline: as §2
[21] = Fraction unbound in Alderley Park Han Wistar rat plasma by equilibrium dialysis; assay type: ADME, cell-free
Outline: (§6)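 Equilibrium dialysis from DMSO stock in 10% plasma, either Alderley Park Han Wistar rat plasma or human plasma.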

[22] = Fraction unbound in mouse plasma by equilibrium dialysis; assay type: ADME, cell-free
[23] = AUC in dog at 1 mg/kg, po; assay type: ADME, organism-based, Canis lupus familiaris; settings: in vivo; outline: as §1
[24] = Stability in pH 4 deuterated buffer assessed as compound remaining after 8 days by 1H NMR spectroscopy; assay type: physicochemical; settings: pH 4, 192 h; outline: as §5
Cytochrome P450 2D6 = Cytochrome P450 2D6 (Homo sapiens, UniProt P10635); assay: Inhibition of CYP2D6 in human liver microsomes; assay type: ADME; outline: as §3
Chain of Cytochrome P450 2D6 (P10635 whole entry): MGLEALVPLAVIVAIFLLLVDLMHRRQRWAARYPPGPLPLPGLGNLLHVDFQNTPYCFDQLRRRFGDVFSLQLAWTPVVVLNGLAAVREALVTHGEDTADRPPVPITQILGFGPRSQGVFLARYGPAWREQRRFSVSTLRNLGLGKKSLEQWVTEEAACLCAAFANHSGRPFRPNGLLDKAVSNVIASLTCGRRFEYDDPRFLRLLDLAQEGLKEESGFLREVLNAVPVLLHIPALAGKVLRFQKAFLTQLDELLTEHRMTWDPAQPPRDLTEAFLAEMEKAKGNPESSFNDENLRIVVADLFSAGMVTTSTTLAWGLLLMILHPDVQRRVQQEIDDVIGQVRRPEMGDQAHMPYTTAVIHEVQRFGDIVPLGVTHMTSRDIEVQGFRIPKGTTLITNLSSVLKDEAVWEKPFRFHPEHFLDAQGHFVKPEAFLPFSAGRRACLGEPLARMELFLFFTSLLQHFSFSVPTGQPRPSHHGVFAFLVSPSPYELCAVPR

[25] = Volume of distribution at steady state in dog at 0.5 mg/kg, iv or 1 mg/kg, po; assay type: ADME, organism-based, Canis lupus familiaris; settings: in vivo, read-out: Vdss; outline: as §1
[26] = AUC in rat at 1 mg/kg, po; assay type: ADME, organism-based; settings: in vivo; outline: as §1
[27] = Stability in pH 7.4 deuterated buffer assessed as compound remaining after 8 days by 1H NMR spectroscopy; assay type: physicochemical; settings: pH 7.4, 192 h; outline: as §5
[28] = Fraction unbound in 10% human plasma by equilibrium dialysis; assay type: ADME, cell-free; settings: 10% plasma; outline: as §6
[29] = Volume of distribution at steady state in rat at 0.5 mg/kg, iv or 1 mg/kg, po; assay type: ADME, organism-based; settings: in vivo, read-out: Vdss; outline: as §1
Cytochrome P450 2C9 = Cytochrome P450 2C9 (Homo sapiens, UniProt P11712); assay: Inhibition of CYP2C9 in human liver microsomes; assay type: ADME; outline: as §3
Chain of Cytochrome P450 2C9 (P11712 whole entry): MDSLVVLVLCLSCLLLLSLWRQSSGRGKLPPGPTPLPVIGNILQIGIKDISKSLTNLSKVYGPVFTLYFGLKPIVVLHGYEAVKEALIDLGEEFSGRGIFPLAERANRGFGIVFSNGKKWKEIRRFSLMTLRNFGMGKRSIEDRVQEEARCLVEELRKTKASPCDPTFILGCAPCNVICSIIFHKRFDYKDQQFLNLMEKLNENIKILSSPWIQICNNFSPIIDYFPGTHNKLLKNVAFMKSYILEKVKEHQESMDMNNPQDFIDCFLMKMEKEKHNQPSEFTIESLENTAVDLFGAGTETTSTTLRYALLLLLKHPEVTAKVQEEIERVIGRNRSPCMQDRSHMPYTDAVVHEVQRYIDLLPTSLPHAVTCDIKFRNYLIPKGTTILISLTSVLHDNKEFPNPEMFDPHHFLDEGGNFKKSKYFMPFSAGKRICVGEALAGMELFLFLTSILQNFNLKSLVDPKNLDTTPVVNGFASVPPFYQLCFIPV

[30] = target: Voltage-gated inwardly rectifying potassium channel KCNH2 (Homo sapiens, UniProt Q12809); assay: Inhibition of human ERG by plate based planar patch clamp assay
Chain of Voltage-gated inwardly rectifying potassium channel KCNH2 (Q12809 whole entry): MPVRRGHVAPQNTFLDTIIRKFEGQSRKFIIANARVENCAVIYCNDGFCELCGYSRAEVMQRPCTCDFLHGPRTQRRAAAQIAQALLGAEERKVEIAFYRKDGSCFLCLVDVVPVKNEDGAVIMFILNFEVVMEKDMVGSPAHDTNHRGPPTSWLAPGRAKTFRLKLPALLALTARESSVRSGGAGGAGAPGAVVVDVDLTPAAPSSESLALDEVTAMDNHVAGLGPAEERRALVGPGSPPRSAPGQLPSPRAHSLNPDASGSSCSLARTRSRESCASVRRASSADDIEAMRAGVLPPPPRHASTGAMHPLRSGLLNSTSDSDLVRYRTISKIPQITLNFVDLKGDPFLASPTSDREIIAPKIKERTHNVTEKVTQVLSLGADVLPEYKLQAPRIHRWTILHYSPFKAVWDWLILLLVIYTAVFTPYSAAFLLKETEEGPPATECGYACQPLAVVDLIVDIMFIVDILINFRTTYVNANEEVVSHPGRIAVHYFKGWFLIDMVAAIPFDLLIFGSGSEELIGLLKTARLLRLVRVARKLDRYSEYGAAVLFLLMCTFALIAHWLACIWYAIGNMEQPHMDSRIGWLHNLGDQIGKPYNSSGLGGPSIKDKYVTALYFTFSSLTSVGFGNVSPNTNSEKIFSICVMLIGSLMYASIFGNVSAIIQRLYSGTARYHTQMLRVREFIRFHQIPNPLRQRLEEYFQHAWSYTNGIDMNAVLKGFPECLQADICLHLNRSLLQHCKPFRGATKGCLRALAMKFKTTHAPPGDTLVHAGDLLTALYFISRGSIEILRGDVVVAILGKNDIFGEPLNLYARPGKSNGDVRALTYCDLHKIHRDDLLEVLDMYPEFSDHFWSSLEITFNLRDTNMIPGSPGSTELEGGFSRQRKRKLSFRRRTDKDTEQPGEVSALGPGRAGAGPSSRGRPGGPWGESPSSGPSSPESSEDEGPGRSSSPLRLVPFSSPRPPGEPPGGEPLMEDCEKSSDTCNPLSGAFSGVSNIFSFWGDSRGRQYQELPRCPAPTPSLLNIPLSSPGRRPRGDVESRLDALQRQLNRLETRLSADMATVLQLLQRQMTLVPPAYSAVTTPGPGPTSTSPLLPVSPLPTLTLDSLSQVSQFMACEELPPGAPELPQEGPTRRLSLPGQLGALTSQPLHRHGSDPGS

Cytochrome P450 3A4 = Cytochrome P450 3A4 (Homo sapiens, UniProt P08684); assay: Inhibition of CYP3A4 in human liver microsomes; assay type: ADME; outline: as §3
Chain of Cytochrome P450 3A4 (P08684 whole entry): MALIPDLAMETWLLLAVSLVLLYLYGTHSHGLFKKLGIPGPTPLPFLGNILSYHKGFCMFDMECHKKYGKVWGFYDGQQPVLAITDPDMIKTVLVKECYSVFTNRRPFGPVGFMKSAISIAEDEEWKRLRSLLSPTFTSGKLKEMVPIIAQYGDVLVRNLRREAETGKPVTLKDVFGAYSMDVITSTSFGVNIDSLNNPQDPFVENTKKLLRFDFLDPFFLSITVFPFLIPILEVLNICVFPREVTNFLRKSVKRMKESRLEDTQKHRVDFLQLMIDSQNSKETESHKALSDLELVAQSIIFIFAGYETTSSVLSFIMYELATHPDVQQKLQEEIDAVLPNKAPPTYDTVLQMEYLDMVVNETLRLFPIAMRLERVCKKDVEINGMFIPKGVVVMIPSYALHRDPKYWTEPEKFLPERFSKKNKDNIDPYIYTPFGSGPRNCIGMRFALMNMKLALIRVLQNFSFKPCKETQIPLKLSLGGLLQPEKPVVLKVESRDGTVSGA

Structure (SMILES) | fraction unbound [1] | solubility at 24 h [2] [µM] | bioavailability [3] [%] | Papp at 10 µM [4] [×10⁻⁶ cm/s] | IC50 (Cytochrome P450 2C19) [µM] | hepatocyte CLint [5] [µL/min/1e6 cells] | clearance [6] [mL/min/kg] | efflux ratio at 10 µM [7] | clearance [9] [mL/min/kg] | hepatocyte CLint [10] [µL/min/1e6 cells] | bioavailability [11] [%] | Ratio [12] | IC50 (Cytochrome P450 1A2) [µM] | hepatocyte CLint [13] [µL/min/1e6 cells] | efflux ratio at 10 µM [14] | IC50 (Estrogen receptor [15]) [µM] | half-life [16] [h] | logD [17] | IC50 (Estrogen receptor [18]) [µM] | half-life [19] [h] | further results
COc1cc(/C=C/C(=O)O)ccc1[C@@H]1c2ccc3[nH]ncc3c2C[C@@H](C)N1CC(C)(F)F | 0.0087 | 810 (≈ 358 µg/mL) | 51 | 6.2 | > 30 | 18 | 32 | 2.2 | 2.8 | 5 | 45 | < 0.04 | > 30 | 9.6 | 1.7 | 0.001 | 1.3 | 2.5 | 0.001 | 6.8 | Stability [8]: Stable; Papp at 10 µM [20]: 8.4 ×10⁻⁶ cm/s; fraction unbound [21]: 0.022; fraction unbound [22]: 0.012; AUC [23]: 6.6 µM·h; Stability [24]: Stable; IC50 (Cytochrome P450 2D6): > 30 µM; Vd [25]: 0.36 L/kg; AUC [26]: 0.21 µM·h; Stability [27]: Stable; fraction unbound [28]: 0.0092; Vd [29]: 1 L/kg
C[C@@H]1Cc2c(ccc3[nH]ncc23)[C@@H](c2c(F)cc(/C=C/C(=O)O)cc2F)N1CC(C)(F)F | 0.0062 | 760 (≈ 340 µg/mL) | 16 | 5.8 | > 30 | 18 | 26 | 2.6 | 5.4 | 8 | 36 | < 0.04 | > 30 | 7.1 | 1.3 | 0.000398 | 3.7 | 2.3 | 0.000398 | 4.8 | IC50 (Cytochrome P450 2C9): 6.6 µM; IC50 [30]: > 100 µM; IC50 (Cytochrome P450 3A4): > 30 µM; Papp at 10 µM [20]: 10 ×10⁻⁶ cm/s; fraction unbound [21]: 0.013; fraction unbound [22]: 0.021; AUC [23]: 3 µM·h; IC50 (Cytochrome P450 2D6): > 30 µM; Vd [25]: 0.63 L/kg; AUC [26]: 0.57 µM·h; fraction unbound [28]: 0.011; Vd [29]: 1.6 L/kg
